Assay results taken from ChEMBL document CHEMBL1140859, “Design and synthesis of some thiazolyl and thiadiazolyl derivatives of antipyrine as potential non-acidic anti-inflammatory, analgesic and antimicrobial agents” (Bioorg Med Chem, 2009).
Converted amounts (≈) assume the structure as drawn.

Legend:
[1] = tested on: Micrococcus luteus; test: Antimicrobial activity against Micrococcus luteus ATCC 21881 after 24 hrs by twofold serial dilution method; type: functional; settings: ATCC 21881, 24 h
Outline: (§1)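 Broth microdilution in Müller–Hinton broth on compounds with agar-diffusion inhibition zones ≥14 mm (disks with 1 mg/mL in DMSO, 37 °C, 24 h, triplicate).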

[2] = tested on: Bacillus subtilis; test: Antimicrobial activity against Bacillus subtilis NRRL B-14819 after 24 hrs by twofold serial dilution method; type: functional; outline: as §1
[3] = tested on: Pseudomonas aeruginosa; test: Antimicrobial activity against Pseudomonas aeruginosa ATCC 27853 after 24 hrs by twofold serial dilution method; type: functional; settings: ATCC 27853, 24 h; outline: as §1
[4] = tested on: Escherichia coli; test: Antimicrobial activity against Escherichia coli ATCC 25922 after 24 hrs by twofold serial dilution method; type: functional; settings: ATCC 25922, 24 h; outline: as §1
[5] = tested on: Klebsiella pneumoniae; test: Antimicrobial activity against Klebsiella pneumoniae clinical isolate after 24 hrs by twofold serial dilution method; type: functional; outline: as §1
[6] = tested on: Staphylococcus aureus; test: Antimicrobial activity against Staphylococcus aureus ATCC 6538 after 24 hrs by twofold serial dilution method; type: functional; settings: ATCC 6538, 24 h; outline: as §1
[7] = tested on: Rattus norvegicus; test: Antiinflammatory activity against formalin-induced paw edema in anaesthetized Albino rat sub-acute inflammatory model at 20 mg/kg, po measured on day 1; type: functional
Outline: (§2)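 Sub-acute paw edema: test compounds 20 mg/kg po daily for 7 days, diclofenac Na 10 mg/kg po; 0.1 mL 2% formalin injected subplantar into left hind paw under light ether anaesthesia on days 1 and 3, 1 h after dosing. Paw volume measured on day 1 and day 8; % anti-inflammatory activity; N = 5 rats.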

[8] = Acute toxicity in Albino rat after 24 hrs; type: organism-based; settings: in vivo, read-out: ALD50
Outline: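 Male rats, 180–200 g, groups of five, fasted 24 h before dosing; compounds given orally in graded doses of 0.1–3.0 g/kg; mortality recorded at each dose level after 24 h to estimate approximate acute lethal dose (ALD50).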

[9] = tested on: Rattus norvegicus; test: Antiinflammatory activity against formalin-induced paw edema in anaesthetized Albino rat acute inflammatory model at 20 mg/kg, po dosed 1 hr before formalin challenge assessed after 1 hr; type: functional
Outline: (§3)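 Rats in groups of five plus control; test compounds 20 mg/kg po, diclofenac Na 10 mg/kg po, given 1 h before 0.1 mL 2% formalin injected subplantar into left hind paw under light ether anaesthesia. Paw volume by water plethysmometer at 0 and 1, 2, 3, 4 h after formalin; % anti-inflammatory activity versus control; mean ± SE, N = 5.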

[10] = tested on: Rattus norvegicus; test: Analgesic activity in Albino rat assessed as tail withdrawal response at 20 mg/kg, po after 1 hr; type: functional
Outline: (§4)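 Male albino rats, 120–150 g, groups of five plus untreated control; test compounds 20 mg/kg po, diclofenac Na 10 mg/kg po. Tail immersed in 55 °C water; withdrawal reaction time read 1, 2 and 3 h after dosing; percentage increase in reaction time over basal computed; mean ± SE of five animals.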

[11] = tested on: Rattus norvegicus; test: Toxicity in Albino rat assessed as induction of gastric ulceration at 300 mg/kg, po twice a day after 2 hrs; type: organism-based, Stomach; parameters: dose 300 mg/kg, route oral; settings: in vivo
Outline: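 Male albino rats (180–200 g), five per group, fasted 12 h with water ad libitum. Oral dosing at 300 mg/kg; the results text gives two doses at a 2 h interval, while the methods give two equal doses at 0 and 12 h over three days. Controls received 1% gum acacia orally. Rats were killed with ether 6 h after the last dose, and stomachs were inspected grossly for ulceration and hyperemia.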

[12] = tested on: Rattus norvegicus; test: Antiinflammatory activity against formalin-induced paw edema in anaesthetized Albino rat acute inflammatory model at 20 mg/kg, po dosed 1 hr before formalin challenge assessed after 3 hrs; type: functional; outline: as §3
[13] = tested on: Rattus norvegicus; test: Antiinflammatory activity against formalin-induced paw edema in anaesthetized Albino rat acute inflammatory model at 20 mg/kg, po dosed 1 hr before formalin challenge assessed after 4 hrs; type: functional; outline: as §3
[14] = tested on: Rattus norvegicus; test: Analgesic activity in Albino rat assessed as tail withdrawal response at 20 mg/kg, po after 2 hrs; type: functional; outline: as §4
[15] = tested on: Rattus norvegicus; test: Antiinflammatory activity against turpentine oil-induced granuloma pouch in anaesthetized Albino rat sub-acute inflammatory model at 20 mg/kg, po 1 hr before turpentine oil challenge for 7 days assessed after 8 days; type: functional
Outline: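 Dorsal subcutaneous pouch made in ether-anaesthetised rats with 2 mL air, then 0.5 mL turpentine oil. Test compounds 20 mg/kg po, diclofenac Na 10 mg/kg po, started 1 h before turpentine and continued 7 days. Exudate aspirated on day 8 under anaesthesia; volume measured; % inhibition = (Vcontrol − Vtreated)/Vcontrol × 100; N = 5.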

[16] = tested on: Rattus norvegicus; test: Antiinflammatory activity against formalin-induced paw edema in anaesthetized Albino rat sub-acute inflammatory model at 20 mg/kg, po for 7 days measured on day 8; type: functional; outline: as §2
[17] = tested on: Rattus norvegicus; test: Antiinflammatory activity against formalin-induced paw edema in anaesthetized Albino rat acute inflammatory model at 20 mg/kg, po dosed 1 hr before formalin challenge assessed after 2 hrs; type: functional; outline: as §3
[18] = tested on: Rattus norvegicus; test: Analgesic activity in Albino rat assessed as tail withdrawal response at 20 mg/kg, po after 3 hrs; type: functional; outline: as §4

Compound | MIC [1] | MIC [2] | MIC [3] | MIC [4] | MIC [5] | MIC [6] | Activity [7] | LD50 at 24 h [8] | Activity [9] | Activity [10] | Activity [11] | Activity [12] | Activity [13] | Activity [14] | Activity [15] | Activity [16] | Activity [17] | Activity [18]
Cc1nc2c(sc(=S)n2-c2ccc(Cl)cc2)c(=O)n1-c1c(C)n(C)n(-c2ccccc2)c1=O | 100 µg/mL (≈ 202 µM) | 100 µg/mL (≈ 202 µM) |  |  |  |  |  |  |  |  |  |  |  |  |  |  |  | 
CC1(C)S[C@@H]2[C@H](NC(=O)[C@H](N)c3ccccc3)C(=O)N2[C@H]1C(=O)O.O.O.O [AMPICILLIN TRIHYDRATE] | 12.5 µg/mL | 12.5 µg/mL | 12.5 µg/mL | 6.25 µg/mL | 12.5 µg/mL | 6.25 µg/mL |  |  |  |  |  |  |  |  |  |  |  | 
Cc1c(NC(=O)c2sc(=S)n(-c3ccccc3)c2N)c(=O)n(-c2ccccc2)n1C |  | 100 µg/mL (≈ 229 µM) |  |  |  |  | 20% | > 3000 mg/kg | 35% | 19% | Non-toxic | 41% | 43% | 50% | 50% | 34% | 37% | 67%
Cc1c(NC(=O)c2sc(=S)n(-c3ccccc3)c2NC(=S)Nc2ccc(Cl)cc2)c(=O)n(-c2ccccc2)n1C |  | 12.5 µg/mL (≈ 20.6 µM) | 50 µg/mL (≈ 82.3 µM) | 25 µg/mL (≈ 41.2 µM) | 50 µg/mL (≈ 82.3 µM) | 25 µg/mL (≈ 41.2 µM) |  |  |  |  |  |  |  |  |  |  |  | 
Cc1c(NC(=O)c2sc(=S)n(-c3ccc(Cl)cc3)c2N)c(=O)n(-c2ccccc2)n1C | 100 µg/mL (≈ 212 µM) | 100 µg/mL (≈ 212 µM) |  |  |  |  |  |  |  |  |  |  |  |  |  |  |  | 
Cc1c(NC(=O)/C(C#N)=C2\SCC(=O)N2c2ccccc2)c(=O)n(-c2ccccc2)n1C | 100 µg/mL (≈ 224 µM) | 100 µg/mL (≈ 224 µM) | 50 µg/mL (≈ 112 µM) | 50 µg/mL (≈ 112 µM) | 50 µg/mL (≈ 112 µM) | 50 µg/mL (≈ 112 µM) | 29% | > 3000 mg/kg | 13% | 22% | Non-toxic | 23% | 19% | 20% | 53% | 17% | 31% | 34%
CCOC(=O)Nc1nnc(SCC(=O)Nc2c(C)n(C)n(-c3ccccc3)c2=O)s1 |  | 100 µg/mL (≈ 223 µM) |  |  |  |  | 29% | > 3000 mg/kg | 35% | 17% | Non-toxic | 23% | 19% | 15% | 33% | 27% | 17% | 28%
CCOC(=O)/C(C#N)=C1/SC(C(=O)Nc2c(C)n(C)n(-c3ccccc3)c2=O)=C(N)N1c1ccccc1 | 25 µg/mL (≈ 48.4 µM) | 12.5 µg/mL (≈ 24.2 µM) | 50 µg/mL (≈ 96.8 µM) | 50 µg/mL (≈ 96.8 µM) | 50 µg/mL (≈ 96.8 µM) | 12.5 µg/mL (≈ 24.2 µM) | 29% | > 3000 mg/kg | 30% | 32% | Non-toxic | 38% | 29% | 50% | 53% | 31% | 26% | 67%
Cc1c(NC(=O)C2=C(N)N(c3ccccc3)C(=C(C#N)C#N)S2)c(=O)n(-c2ccccc2)n1C |  | 100 µg/mL (≈ 213 µM) |  |  |  |  | 40% | > 3000 mg/kg | 26% | 27% | Non-toxic | 38% | 40% | 46% | 62% | 32% | 40% | 72%
Cc1c(NC(=O)CSc2nnc(N)s2)c(=O)n(-c2ccccc2)n1C |  |  |  |  |  |  | 29% | > 3000 mg/kg | 26% | 42% | Non-toxic | 49% | 38% | 71% | 62% | 39% | 43% | 76%
Cc1c(NC(=O)c2sc(=S)n(-c3ccc(Cl)cc3)c2NC(=S)Nc2ccc(Cl)cc2)c(=O)n(-c2ccccc2)n1C |  | 100 µg/mL (≈ 156 µM) |  |  |  |  |  |  |  |  |  |  |  |  |  |  |  | 
Cc1c(NC(=O)/C(C#N)=C2\SCC(=O)N2c2ccc(Cl)cc2)c(=O)n(-c2ccccc2)n1C | 12.5 µg/mL (≈ 26 µM) | 25 µg/mL (≈ 52.1 µM) | 50 µg/mL (≈ 104 µM) | 25 µg/mL (≈ 52.1 µM) | 100 µg/mL (≈ 208 µM) | 50 µg/mL (≈ 104 µM) |  |  |  |  |  |  |  |  |  |  |  | 
Cc1c(NC(=O)c2sc(=S)n(-c3ccc(Cl)cc3)c2NC(=O)Nc2ccccc2)c(=O)n(-c2ccccc2)n1C |  | 100 µg/mL (≈ 169 µM) |  |  |  |  | 31% | > 3000 mg/kg | 26% | 18% | Non-toxic | 49% | 40% | 49% | 72% | 42% | 37% | 44%
Cc1c(NC(=O)CSc2nnc(NC(=S)Nc3ccc(Cl)cc3)s2)c(=O)n(-c2ccccc2)n1C |  |  |  |  |  | 100 µg/mL (≈ 183 µM) |  |  |  |  |  |  |  |  |  |  |  | 
Cc1c(NC(=O)/C(C#N)=C2\SC=C(c3ccc(Cl)cc3)N2c2ccccc2)c(=O)n(-c2ccccc2)n1C |  |  |  |  |  | 100 µg/mL (≈ 185 µM) | 37% | > 3000 mg/kg | 39% | 22% | Non-toxic | 33% | 43% | 43% | 58% | 44% | 29% | 43%
Cc1c(NC(=O)c2sc(=S)n(-c3ccc(Cl)cc3)c2NC(=S)Nc2ccccc2)c(=O)n(-c2ccccc2)n1C |  |  |  |  |  | 100 µg/mL (≈ 165 µM) |  |  |  |  |  |  |  |  |  |  |  | 
Cc1c(NC(=O)/C(C#N)=C2\SC=C(c3ccc(Cl)cc3)N2c2ccc(Cl)cc2)c(=O)n(-c2ccccc2)n1C |  | 100 µg/mL (≈ 174 µM) |  |  |  |  | 29% | > 3000 mg/kg | 35% | 34% | Non-toxic | 41% | 29% | 64% | 60% | 39% | 40% | 58%
Cc1c(NC(=O)/C(C#N)=C2\SC=C(c3ccc(Br)cc3)N2c2ccccc2)c(=O)n(-c2ccccc2)n1C |  | 100 µg/mL (≈ 171 µM) |  |  |  |  |  |  |  |  |  |  |  |  |  |  |  | 
Cc1c(NC(=O)CSc2nnc(NC(=S)Nc3ccccc3)s2)c(=O)n(-c2ccccc2)n1C |  |  |  |  |  | 100 µg/mL (≈ 195 µM) | 23% | > 3000 mg/kg | 26% | 27% | Non-toxic | 21% | 26% | 43% | 19% | 20% | 31% | 46%
CC(=O)Nc1nnc(SCC(=O)Nc2c(C)n(C)n(-c3ccccc3)c2=O)s1 |  |  |  |  |  | 100 µg/mL (≈ 239 µM) | 29% | > 3000 mg/kg | 43% | 30% | Non-toxic | 46% | 43% | 60% | 60% | 39% | 37% | 55%
